Compound activity: PubChem, SRMLSC
WT yeast gro inh – growth inhibition of WT yeast, mitochondrial fusion screen; inhibition, % at 10 µM; mitochondrial fusion phenotypic screen, WT strain; 190,000 compounds, 2.1% hits; in the data active = inhibition above about 58%; tested in S. cerevisiae
RAM inhibit – inhibitors of the yeast RAM network; S. cerevisiae dse1pr::URA3 reporter, 5-FOA growth OD615, 2 d; analog-sensitive cbk1-as2 kinase mutant strain; inhibition, % at 50 µM; 190,000 compounds, 1.8% hits;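 active = inhibition above a set limit, 3 SD over mean compound inhibition, cut at about 8.4% in these data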;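 note: 0% = DMSO-only wells with no growth and 100% = 10 µM 1-NA-PP1 full growth; inhibition rescues growth on 5-FOA so higher OD means more RAM inhibition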
Yeast growth inh – reduces growth of yeast BB579 in restrictive medium | AID 804 | 140,000 compounds, 0.51% hits | inhibition, % at 10 µM | S. cerevisiae BB579 growth, OD615, 48 h;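 active = inhibition above a set limit, 3 SD over the mean compound inhibition, cut at about 44% in these data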
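Test system: DeaD yeast strain BB579 / Buffer or medium: restrictive glucose-based CSMM-D medium / Doses: single 10 µM dose / Schedule: 4 h cell preincubation, 48 h compound exposure, 30 °C humidified / Technique: culture absorbance at 615 nm / Controls: amphotericin B positive control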
Yeast life ext – yeast lifespan extension | 130,000 compounds, 0.68% hits | S. cerevisiae growth with nicotinamide, OD615; deaD strain in restrictive glucose medium | inhibition of the nicotinamide effect, % at 10 µM;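 active = inhibition above a set limit, placed 3 SD over the median of all compounds, cut at about 26% in these data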;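 note: 0% = nicotinamide-treated wells and 100% = cells grown without nicotinamide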
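assay system = DeaD-strain S. cerevisiae | measured by = absorbance at 615 nm | probe or stimulus = nicotinamide 1.5 mM | buffer or medium = CSMM-D glucose medium, restrictive | times = 48 h at 30 °C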
* = called active by the depositor; x = no result shown. This is a sample that favours compounds with a hit; in the whole collection about 4.3% have one here.

SMILES	WT yeast gro inh	RAM inhibit	Yeast growth inh	Yeast life ext
CC(=O)C(C(C)=O)c1c(Cl)c(O)c(O)c2c(C(=O)c3ccccc3)coc12	56	6	-32	37*
CC(=O)NC(Cc1ccccc1C)C(=O)NC1CCN(C(=O)c2ccc(C)cc2)CC1 (centres undefined)	13	1	x	x
OC(CNCc1ccco1)COc1ccccc1 (centres undefined)	16	3	-73	5
Cc1nc(-c2ccccc2Cl)sc1C(=O)/C=C/N(C)C	30	1	x	x
O=C(COC(=O)c1cc(Cl)ccc1[N+](=O)[O-])Nc1cccc2ccccc12	12	5	-30	-5
Cc1ccc(CSc2nnc(-c3ccco3)o2)cc1	21	0	-12	-10
COc1ccc([C@H]2[C@H](C(=O)OC(C)(C)C)N3N=Cc4ccccc4C3C23C(=O)c2ccccc2C3=O)cc1OC (some centres undefined)	9	5	-11	38*
NC(=O)c1ccc(NC(=O)CCCN2C(=O)c3ccccc3C2=O)cc1	63*	0	-43	-8
CCn1c(Cn2nnc(-c3ccccc3)n2)nnc1SCc1ccc(Cl)c(Cl)c1	79*	3	-58	-4
O=C(Nc1nc(SCc2ccc(F)cc2)ns1)c1ccco1	68*	6	-32	x
O=C1C=CC(=O)N1CCCCCCN1C(=O)C=CC1=O	92*	-1	-22	7
O=C(O)c1cccc(CSc2n[nH]c(-c3ccc(Cl)cc3Cl)n2)c1	2	2	x	x
Cc1oc(-c2ccccc2)[n+]([O-])c1C	69*	1	-15	-18
COc1ccc2[nH]c(C)c(CCNC(=S)Nc3cccc(C)c3)c2c1	8	4	-5	-3
CCC(=O)NC(=S)Nc1ccc(NC(=O)c2ccc(Br)o2)cc1	5	3	x	x
COc1ccc(Nc2nc(-c3ccccc3)c(C(=O)Nc3cccnc3)s2)cc1	1	6	x	x
Cn1c(=O)c2c(nc(Br)n2CC(=O)c2cccs2)n(C)c1=O	7	1	-82	36*
O=c1c2ccccc2nc(SCc2ccccc2Cl)n1Cc1ccccc1	69*	8.9*	-26	-6
CNC(=S)N(CCc1ccccc1)Cc1cc2cc(OC)c(OC)cc2[nH]c1=O	6	1	-21	-3
CC(C)CNC(=S)NC(=O)c1ccc(F)cc1	15	0	1	-5
O=C(NC(=S)Nc1nc2c(s1)CSc1ccccc1-2)c1ccccc1	83*	4	-55	66*
COc1ccc(N2C(=O)/C(=C/c3ccc([N+](=O)[O-])cc3)N=C2C)cc1	-6	4	x	x
CC(=O)Nc1cc([N+](=O)[O-])ccc1N1CCOCC1	9	1	x	x
CCNC(=O)CC(=O)Nc1ccccc1C(=O)O	-9	0	-64	1
CC(C)CN(C(=O)c1ccco1)c1nc2ccccc2s1	46	-1	x	x
SMILES	WT yeast gro inh	RAM inhibit	Yeast growth inh	Yeast life ext
COc1ccc(-c2noc(-c3cccc(Cl)c3)n2)cc1OC	12	9.1*	-73	-1
Cc1nn(C)cc1S(=O)(=O)N1CCN(Cc2cccc(Cl)c2)CC1	-2	2	x	x
CC(=O)N(Cc1cc(=O)[nH]c2ccccc12)c1ccccc1	18	1	-33	-2
COC(=O)CSc1nc(N)c2c3c(sc2n1)C(c1ccccc1)SC(c1ccccc1)C3 (centres undefined)	67*	6	-20	14
O=C(O)c1ccc(NC(=S)NC(=O)c2ccc(-c3ccccc3)cc2)cc1	-3	1	x	x
O=C(CSCC(=O)N1CCCCC1)Nc1nc(-c2ccc(Cl)s2)cs1	72*	3	2	-7
O=C(Nc1cc(Cl)ccc1Oc1ccccc1)c1ccc(F)cc1	66*	7	-42	-10
O=C(N/N=C/c1ccccc1F)c1ccc(COc2ccccc2Cl)o1	8	1	-18	-4
CC(=O)Nc1ccc(N=Nc2c(C)[nH]n(C(N)=S)c2=O)cc1	3	1	x	x
Cc1ccccc1NC(=S)N(Cc1cccs1)C1CCCC1	13	0	x	x
COC(=O)c1ccc(CSc2nc3ccccc3c(=O)n2Cc2ccco2)o1	2	9.7*	-18	-5
Cc1cccc(-n2c(C)cc(/C=C3\C(=N)N4N=C(CC(C)C)SC4=NC3=O)c2C)c1	2	8	-35	4
Clc1ccc(/C=N/NC(=Nc2ccccc2)c2ccccn2)c(Cl)c1	74*	0	-78	-16
NC(=O)c1ccc(N=Cc2ccc([N+](=O)[O-])s2)cc1	6	-1	100*	-11
Brc1ccc(-c2nnc(-c3ccccc3)c(N3CCSCC3)n2)cc1	63*	3	1	-26
CCCc1nc2c(=O)n(C)c(=O)nc-2n(C)n1	64*	-1	x	x
CCc1c(C)nc(SCC(=O)Nc2nc(-c3ccc(OC)cc3)cs2)[nH]c1=O	-8	11*	x	x
O=C(c1ccccc1)c1ccc2nc(-c3ccc(NC(=O)c4ccccc4Br)cc3)[nH]c2c1	-27	8.7*	-34	0
CC(C(=O)NC(=O)NC1CCCCC1)N1CCN(C(c2ccccc2)c2ccccc2)CC1 (centres undefined)	73*	0	-15	-15
Cc1cccc(NS(=O)(=O)c2ccc(C3CCCCC3)cc2)c1	74*	5	-27	-2
NNC(=O)c1cc2c(N3CCC(Cc4ccccc4)CC3)ncnc2s1	58*	5	x	x
Clc1ccc(-c2ccc(/C=N/Nc3cc(N4CCOCC4)nc(N4CCOCC4)n3)o2)cc1	60*	3	-32	x
COc1ccc2c(c1)c1nnc(SCC(=O)N3C(C)CCCC3C)nc1n2C (centres undefined)	18	8	-40	-3
Cc1cc(N2CCN(c3cccc(C)c3C)CC2)nc(-c2ccccc2)n1	0	-3	67*	x
Cc1ccc(C)c(N2CCN(C(=O)c3ccccc3Br)CC2)c1	58*	-1	-38	-7
SMILES	WT yeast gro inh	RAM inhibit	Yeast growth inh	Yeast life ext
C/C(=N\NC(=S)NC(C)C)c1ccccc1OC(F)F	53	0	x	x
Cc1nn(CCC(N)=S)c2nc(-c3cccs3)cc(C(F)(F)F)c12	75*	2	-33	-2
Cc1nc2c(-c3ccc(F)cc3)c(C)nn2c(C)c1CCC(=O)N1CCC(Cc2ccccc2)CC1	65*	3	27	-11
Cc1nc2ccc(S(=O)(=O)Nc3ccccc3C)cc2s1	0	2	-14	1
O=C(COc1cccc2cccnc12)N/N=C1\SCC(=O)N1CCc1ccccc1	-11	1	x	x
NS(=O)(=O)c1ccc(Cc2ncc(C(F)(F)F)cc2Cl)s1	6	1	-31	1
O=C(/C=C/c1ccc(Cl)cc1Cl)N1CCN(c2ccccc2[N+](=O)[O-])CC1	24	8.6*	-23	2
CCC1Oc2ccc(C)cc2N(CC(=O)N(Cc2ccc(C)o2)C2CCCC2)C1=O (centres undefined)	65*	7	-22	x
CC(C(=O)Nc1ccccc1)N(c1cccc(Cl)c1)S(C)(=O)=O (centres undefined)	3	2	x	x
O=C(CC(Nc1cccc(Cl)c1Cl)C(=O)OCC(=O)c1cccs1)c1ccccc1 (centres undefined)	23	9.0*	-3	-5
